Experiment [1] is described as follows: Inhibition of proliferation measured by inhibition of [3H]thymidine incorporation by HMVEC-L cells. The format is functional, cell-based, Homo sapiens. The essentials: (§1)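 Human lung microvascular endothelial cells (HMVEC-L, donor, passages 3–9) were grown in EGM-MV to 75–90% confluence. Cells were given compound in fresh medium at 37 °C for 18 h, then pulsed 6 h with [3H]thymidine (2.5 μCi per 200 μL). TCA-precipitated DNA was solubilised in SDS and counted by liquid scintillation. IC50 by linear regression, or % inhibition at the stated concentration.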
(Incorporation of labelled thymidine or its analogues reports DNA synthesis.)

The species named for experiment [2] is Bos taurus. Nature of the experiment: Inhibition of [Fe(2+)]/ascorbate-induced oxidation of bovine heart membranes(antioxidant BHMLO). Format: functional. The essentials: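 Bovine heart membranes (KCl-washed, 100000g pellet, 20 mg/mL protein stock in 25 mM HEPES/150 mM NaCl pH 7.4) were preincubated with compound for 30 min at 37 °C. Peroxidation was started with FeCl2/ascorbic acid and run for 15 min at 21 °C. TBARS were developed by heating at 80 °C and read at 540 nm against a malonaldehyde bis(dimethyl acetal) standard curve. IC50 by linear regression.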

Experiment [3] deals with HMVEC-L. Nature of the experiment: (§2) Compound was evaluated for in vitro inhibition of proliferation measured by inhibition of [3H]thymidine incorporation by HMVEC-L cells. The format is functional. Further details: concentration or dose not given beside the values. The following applies: Homo sapiens, dose or concentration not given here. In outline:
as §1

A short description of experiment [4]: as §2. The format is functional, Homo sapiens. Further details: concentration or dose not given beside the values. The essentials:
as §1

Where only a bound is given, the exact number is not on record here.

In general, IC50 refers to the concentration that inhibits the measured activity by half. As to `COc1ccc2cc(C(C)C(=O)OCCC3(C)CCc4c(C)c(OC)c(C)c(C)c4O3)ccc2c1` (stereo not drawn), the IC50 amounted to 25 µM in experiment [1] and 14000 µM in experiment [2].

In the case of VITAMIN E [listing 1 of 2 here], the IC50 in experiment [2] came out at 5170 µM.

On to `COc1ccc2cc([C@H](C)C(=O)OCCC3(C)Cc4c(C)c(O)c(C)c(C)c4O3)ccc2c1` (stereo in doubt; 2b), for which the IC50 came out at 16.6 µM in experiment [1] and 5.2 µM in experiment [2].

As to `COc1ccc2cc([C@H](C)C(=O)OCCC3(C)Cc4c(C)c(O)c(C)c(C)c4O3)ccc2c1` (stereo in doubt; 2a), the IC50 in experiment [1] was found to be 9.1 µM; in experiment [2], 4.87 µM.

As for `COc1ccc2cc([C@H](C)C(=O)OCCC3(C)CCc4c(C)c(O)c(C)c(C)c4O3)ccc2c1` (stereo partly drawn), the concentration for half-maximal inhibition (IC50) in experiment [1] stood at 12.9 µM; in experiment [2], 7.66 µM.

Regarding `COc1ccc2cc(C(C)C(=O)NCC3(C)CCc4c(C)c(OC(C)=O)c(C)c(C)c4O3)ccc2c1` (stereo not drawn), the concentration for half-maximal inhibition (IC50) is 3.3 µM in experiment [1] and 1.6 µM in experiment [2].

`COc1ccc2cc([C@H](C)C(=O)NCC3(C)CCc4c(C)c(O)c(C)c(C)c4O3)ccc2c1` (stereo partly drawn): the values for the IC50 in experiment [1] and in experiment [2] were 4.3 µM and 2.5 µM, respectively.

Regarding `COc1ccc2cc([C@H](C)C(=O)OCCC3(C)Cc4c(C)c(O)c(C)c(C)c4O3)ccc2c1` (stereo in doubt; 2c), the figures for the IC50 in experiment [1] and in experiment [2] were 16.4 µM and 5.1 µM, respectively.

Regarding `COc1ccc2cc([C@@H](C)C(=O)OCC[C@@]3(C)CCc4c(C)c(O)c(C)c(C)c4O3)ccc2c1`, inhibition in experiment [1] was half-maximal at 22 µM (IC50).

Broadly, the inhibition is the relative decrease from the control value, in per cent. Turning to VITAMIN E [listing 2 of 2 here], the inhibition in experiment [3] stood at 22%.

`COc1ccc2cc([C@H](C)C(=O)NCC3(C)CCc4c(C)c(OC(C)=O)c(C)c(C)c4O3)ccc2c1` (stereo partly drawn) came in with an IC50 in experiment [1] of 4 µM.

With `COc1ccc2cc(C(C)C(=O)OCC[C@@]3(C)CCc4c(C)c(O)c(C)c(C)c4O3)ccc2c1` (single isomer, unassigned), the IC50 in experiment [1] worked out at 11.7 µM; in experiment [2], 11.6 µM.

Turning to `COc1ccc2cc([C@@H](C)C(=O)NCC3(C)CCc4c(C)c(O)c(C)c(C)c4O3)ccc2c1` (stereo partly drawn), the IC50 was found to be 4.5 µM in experiment [1] and 4.8 µM in experiment [2].

As a reminder, the Inhibition is the share of the control response that was lost under treatment. On to `Cc1c(C)c2c(c(C)c1O)CCC(C)(CCO)O2` (stereo not drawn), for which, in experiment [4], the Inhibition came to 30%. This compound also returned an IC50 in experiment [2] of 3.82 µM.

For the compound `COc1ccc2cc(C(C)C(=O)OCC3(C)CCc4c(C)c(O)c(C)c(C)c4O3)ccc2c1` (stereo not drawn), the figures for the IC50 in experiment [1] and in experiment [2] were 11.3 µM and 4.36 µM, respectively.

For `COc1ccc2cc(CC(=O)O)ccc2c1` [6-METHOXY-2-NAPHTHYLACETIC ACID], the Inhibition in experiment [4] worked out at 5%.

With `COc1ccc2cc([C@H](C)C(=O)OCC[C@]3(C)CCc4c(C)c(O)c(C)c(C)c4O3)ccc2c1`, the IC50 worked out at 16.4 µM in experiment [1] and 9.6 µM in experiment [2].

For `COc1ccc2cc([C@H](C)COC(=O)CC3(C)CCc4c(C)c(O)c(C)c(C)c4O3)ccc2c1` (stereo partly drawn), the IC50 stood at 12 µM in experiment [1] and 4.4 µM in experiment [2].

For `Cc1c(C)c2c(c(C)c1O)CCC(C)(C(=O)O)O2` (stereo not drawn) [TROLOX], the Inhibition in experiment [4] turned out to be 20%. The same compound registered an IC50 in experiment [2] of 25.6 µM.

On to `COc1ccc2cc(C(C)C(=O)NCCC3(C)Cc4c(C)c(O)c(C)c(C)c4O3)ccc2c1` (stereo not drawn), for which the IC50 worked out at 1.9 µM in experiment [1] and 5.6 µM in experiment [2].

Regarding `COc1ccc2cc(C(C)C(=O)OCC3(C)Cc4c(C)c(O)c(C)c(C)c4O3)ccc2c1` (stereo not drawn), the IC50 was 7.3 µM in experiment [1] and 4.83 µM in experiment [2].

With `COc1ccc2cc(C(C)C(=O)NCCC3(C)CCc4c(C)c(O)c(C)c(C)c4O3)ccc2c1` (stereo not drawn), the values for the IC50 in experiment [1] and in experiment [2] were 7.4 µM and 4.67 µM, respectively.

In turn, `COc1ccc2cc(CC(=O)OCCC3(C)CCc4c(C)c(O)c(C)c(C)c4O3)ccc2c1` (stereo not drawn) displayed an Inhibition in experiment [4] of 44%. This compound showed an IC50 in experiment [2] of 4.5 µM.

Turning to `COc1ccc2cc([C@H](C)C(=O)OCC3(C)COc4c(C)c(C)c(O)c(C)c43)ccc2c1` (stereo partly drawn), the results for the IC50 in experiment [1] and in experiment [2] were 19 µM and 5.2 µM, respectively.

Take `COc1ccc2cc(C(C)C(=O)NCC3(C)CCc4c(C)c(O)c(C)c(C)c4O3)ccc2c1` (stereo not drawn): the values for the IC50 in experiment [1] and in experiment [2] were 4.3 µM and 3.99 µM, respectively.

For the compound `COc1ccc2cc(C(C)C(=O)OCCC3(C)CCc4c(C)c(OC(C)=O)c(C)c(C)c4O3)ccc2c1` (stereo not drawn), the results for the IC50 in experiment [1] and in experiment [2] were 11.5 µM and 4.5 µM, respectively.

On to `COc1ccc2cc([C@H](C)C(=O)O)ccc2c1` [NAPROXEN], for which, in experiment [1], the IC50 was more than 50 µM.

(Values after ChEMBL document CHEMBL1132417, “Novel esters and amides of nonsteroidal antiinflammatory carboxylic acids as antioxidants and antiproliferative agents” (J Med Chem, 1999).)
